According to ChEMBL document CHEMBL1145212, “Fluorinated diaryl sulfides as serotonin transporter ligands: synthesis, structure-activity relationship study, and in vivo evaluation of fluorine-18-labeled compounds as PET imaging agents” (J Med Chem, 2005):

Columns and labels:
Conditions in all cases: tested as the 18F-labelled form
[1] = biological target: Sodium-dependent serotonin transporter (Rattus norvegicus) (UniProt P31652); assay: Specific binding of [18F]-AFA in rat striatum after nisoxetine treatment; n=3; format: functional, tissue-based
Sodium-dependent serotonin transporter (Rattus norvegicus), sequence (P31652 whole entry): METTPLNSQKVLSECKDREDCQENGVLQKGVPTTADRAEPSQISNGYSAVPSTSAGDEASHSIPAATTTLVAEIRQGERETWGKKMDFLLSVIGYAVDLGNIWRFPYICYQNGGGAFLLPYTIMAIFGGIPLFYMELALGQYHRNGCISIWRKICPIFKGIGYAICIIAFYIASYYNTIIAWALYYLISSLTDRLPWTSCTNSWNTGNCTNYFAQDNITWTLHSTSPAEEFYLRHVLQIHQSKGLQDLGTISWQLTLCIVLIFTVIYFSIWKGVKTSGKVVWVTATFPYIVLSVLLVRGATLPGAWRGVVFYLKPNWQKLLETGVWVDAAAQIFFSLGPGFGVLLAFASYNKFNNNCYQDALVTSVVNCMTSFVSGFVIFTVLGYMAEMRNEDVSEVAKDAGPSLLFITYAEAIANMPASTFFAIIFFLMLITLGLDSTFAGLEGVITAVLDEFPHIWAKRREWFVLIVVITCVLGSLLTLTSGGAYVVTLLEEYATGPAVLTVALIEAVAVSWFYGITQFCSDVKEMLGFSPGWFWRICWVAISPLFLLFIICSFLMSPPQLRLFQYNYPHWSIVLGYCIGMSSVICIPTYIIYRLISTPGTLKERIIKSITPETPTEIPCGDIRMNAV
Procedure, shortened: (§1)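 Rats, three per group, were pretreated iv with blocker at 2 mg/kg in saline, or with saline as control, 10–15 min before tail-vein F-18 radioligand (about 20 µCi). Killed at 60 min and regional %ID/g determined. Specific binding = (region activity − cerebellum activity)/cerebellum activity; mean ± SD.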

Rattus norvegicus [2] = species on record: Rattus norvegicus; assay: Regional uptake of [18F]-AFA in blood of rat pretreated with compound GBR-12935; n=3; format: functional, organism-based
Procedure, shortened: (§2)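 Male Sprague-Dawley rats, three per group, received blocker (2 mg/kg iv in saline) or saline only (controls) 10–15 min before about 20 µCi of tail-vein F-18 radioligand. Killed 60 min after tracer. Blood and brain regions weighed and gamma-counted. %ID/g was decay- and tail-corrected; mean ± SD.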

Rattus norvegicus [3] = species on record: Rattus norvegicus; assay: Regional uptake of [18F]AFA in hippocampus of rat pretreated with compound GBR-12935; n=3; format: functional, organism-based; procedure, shortened: as §2
Rattus norvegicus [4] = species on record: Rattus norvegicus; assay: Regional uptake of [18F]-AFA in hypothalamus of rat pretreated with compound nisoxetine; n=3; format: functional, organism-based; procedure, shortened: as §2
[5] = biological target: Sodium-dependent serotonin transporter (Rattus norvegicus) (UniProt P31652); assay: Specific binding of [18F]AFA in rat hypothalamus after nisoxetine treatment; n=3; format: functional, tissue-based; procedure, shortened: as §1
Rattus norvegicus [6] = species on record: Rattus norvegicus; assay: Regional uptake of [18F]AFA in thalamus of rat pretreated with compound nisoxetine; n=3; format: functional, organism-based; procedure, shortened: as §2
Rattus norvegicus [7] = species on record: Rattus norvegicus; assay: Regional uptake of [18F]AFA in frontal cortex of rat pretreated with compound nisoxetine; n=3; format: functional, organism-based; procedure, shortened: as §2
Rattus norvegicus [8] = species on record: Rattus norvegicus; assay: Regional uptake of [18F]-AFA in striatum of rat pretreated with compound GBR-12935; n=3; format: functional, organism-based; procedure, shortened: as §2
Rattus norvegicus [9] = species on record: Rattus norvegicus; assay: Regional uptake of [18F]AFA in thalamus of rat pretreated with compound GBR-12935; n=3; format: functional, organism-based; procedure, shortened: as §2
Rattus norvegicus [10] = species on record: Rattus norvegicus; assay: Regional uptake of [18F]AFA in frontal cortex of rat pretreated with compound 7f; n=3; format: functional, organism-based
Rattus norvegicus [11] = species on record: Rattus norvegicus; assay: Regional uptake of [18F]AFA in hypothalamus of rat pretreated with compound GBR-12935; n=3; format: functional, organism-based; procedure, shortened: as §2
Rattus norvegicus [12] = species on record: Rattus norvegicus; assay: Regional uptake of [18F]-AFP in striatum of rat pretreated with compound 7f; n=3
Rattus norvegicus [13] = species on record: Rattus norvegicus; assay: Regional uptake of [18F]AFA in blood of rat pretreated with compound nisoxetine; n=3; format: functional, organism-based; procedure, shortened: as §2
[14] = biological target: Sodium-dependent serotonin transporter (Rattus norvegicus) (UniProt P31652); assay: Specific binding of [18F]AFA in rat thalamus after GBR-12935 treatment; n=3; format: functional, tissue-based; procedure, shortened: as §1
[15] = biological target: Sodium-dependent serotonin transporter (Rattus norvegicus) (UniProt P31652); assay: Specific binding of [18F]AFA in rat hypothalamus after GBR-12935 treatment; n=3; format: functional, tissue-based; procedure, shortened: as §1
Rattus norvegicus [16] = species on record: Rattus norvegicus; assay: Regional uptake of [18F]AFA in cerebellum of rat pretreated with compound GBR-12935; n=3; format: functional, organism-based; procedure, shortened: as §2
Rattus norvegicus [17] = species on record: Rattus norvegicus; assay: Regional uptake of [18F]AFA in cerebellum of rat pretreated with compound citalopram; n=3; format: functional, organism-based; procedure, shortened: as §2
Rattus norvegicus [18] = species on record: Rattus norvegicus; assay: Regional uptake of [18F]AFA in striatum of rat pretreated with compound nisoxetine; n=3; format: functional, organism-based; procedure, shortened: as §2
Rattus norvegicus [19] = species on record: Rattus norvegicus; assay: Regional uptake of [18F]AFA in frontal cortex of rat pretreated with compound GBR-12935; n=3; format: functional, organism-based; procedure, shortened: as §2
Rattus norvegicus [20] = species on record: Rattus norvegicus; assay: Regional uptake of [18F]AFA in cerebellum of rat pretreated with compound 7f; n=3; format: functional, organism-based
Rattus norvegicus [21] = species on record: Rattus norvegicus; assay: Regional uptake of [18F]AFA in hypothalamus of rat pretreated with compound citalopram; n=3; format: functional, organism-based; procedure, shortened: as §2
[22] = biological target: Sodium-dependent serotonin transporter (Rattus norvegicus) (UniProt P31652); assay: Specific binding of [18F]AFA in rat thalamus after nisoxetine treatment; n=3; format: functional, tissue-based; procedure, shortened: as §1
[23] = biological target: Sodium-dependent serotonin transporter (Rattus norvegicus) (UniProt P31652); assay: Specific binding of [18F]AFA in rat frontal cortex after nisoxetine treatment; n=3; format: functional, tissue-based; procedure, shortened: as §1
[24] = biological target: Sodium-dependent serotonin transporter (Rattus norvegicus) (UniProt P31652); assay: Specific binding of [18F]AFA in rat hippocampus after citalopram treatment; n=3; format: functional, tissue-based; procedure, shortened: as §1

Specific binding [1]: 0.58 %ID/g
Specific binding [5]: 0.84 %ID/g
Specific binding [14]: 0.98 %ID/g
Specific binding [15]: 0.87 %ID/g
Specific binding [22]: 0.88 %ID/g
Specific binding [23]: 0.72 %ID/g
Specific binding [24]: 0.32 %ID/g
SMILES: CN(C)Cc1ccccc1Sc1ccc(CCCF)cc1N
Uptake (Rattus norvegicus [2]): 0.09 %ID/g
Uptake (Rattus norvegicus [3]): 0.16 %ID/g
Uptake (Rattus norvegicus [4]): 0.15 %ID/g
Uptake (Rattus norvegicus [6]): 0.15 %ID/g
Uptake (Rattus norvegicus [7]): 0.13 %ID/g
Uptake (Rattus norvegicus [8]): 0.17 %ID/g
Uptake (Rattus norvegicus [9]): 0.18 %ID/g
Uptake (Rattus norvegicus [10]): 0.08 %ID/g
Uptake (Rattus norvegicus [11]): 0.17 %ID/g
Uptake (Rattus norvegicus [12]): 0.08 %ID/g
Uptake (Rattus norvegicus [13]): 0.08 %ID/g
Uptake (Rattus norvegicus [16]): 0.09 %ID/g
Uptake (Rattus norvegicus [17]): 0.08 %ID/g
Uptake (Rattus norvegicus [18]): 0.13 %ID/g
Uptake (Rattus norvegicus [19]): 0.15 %ID/g
Uptake (Rattus norvegicus [20]): 0.08 %ID/g
Uptake (Rattus norvegicus [21]): 0.13 %ID/g
